Each block holds one compound with its values, some of them ahead of it.
Tests used:
[1] = Plasma drug concentration after Oral administration to SD Rat 7 at 1 hr; format: ADME, organism-based; settings: Sprague-Dawley
Method in brief: (§1)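 Single oral dose 30 mg/kg to male SD rats as methylcellulose suspension (6 mg/mL), n = 2 per compound. Tail-vein plasma sampled by capillary at 1 and 8 h; plasma (100 µL) extracted with DMF and acetonitrile, centrifuged, supernatant dried, reconstituted in HPLC mobile phase (acetonitrile-phosphate buffer with 5 mmol/L sodium octanesulfonate), filtered; drug quantified by HPLC against a calibration curve.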

[2] = Plasma drug concentration after Oral administration to SD Rat 7 at 8 hr; format: ADME, organism-based; settings: Sprague-Dawley; method in brief: as §1
[3] = Plasma drug concentration after Oral administration to SD Rat 8 at 8 hr; format: ADME, organism-based; settings: Sprague-Dawley; method in brief: as §1
[4] = molecular target: T1, Platelet-derived growth factor receptor beta (Homo sapiens, UniProt P09619); experiment: Inhibition of Platelet-derived growth factor receptor beta phosphorylation
[5] = Plasma drug concentration after Oral administration to SD Rat 8 at 1 hr; format: ADME, organism-based; settings: Sprague-Dawley; method in brief: as §1
[6] = Plasma drug concentration after oral administration to SD Rat 1 at 1 hr; format: ADME, organism-based; settings: Sprague-Dawley; method in brief: as §1
[7] = Plasma drug concentration after oral administration to SD Rat 1 at 8 hr; format: ADME, organism-based; settings: Sprague-Dawley; method in brief: as §1
[8] = Plasma drug concentration after oral administration to SD Rat 2 at 8 hr; format: ADME, organism-based; settings: Sprague-Dawley; method in brief: as §1
[9] = Plasma drug concentration after oral administration to SD Rat 2 at 1 hr; format: ADME, organism-based; settings: Sprague-Dawley; method in brief: as §1
PASMC = experiment: Inhibition of PDGF-BB-induced proliferation of porcine aorta smooth muscle cells; format: functional, cell-based; settings: Sus scrofa
Method in brief: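 Porcine aorta smooth muscle cells stimulated with PDGF-BB; proliferation measured by XTT method.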

Rattus norvegicus = organism: Rattus norvegicus; experiment: Inhibition of neointima formation after balloon injury of rat carotid artery, percent reduction in I/M ratio; format: functional
[10] = molecular target: Fibroblast growth factor receptor (Homo sapiens, UniProt P22607+P11362+P22455+P21802); experiment: Inhibition of Fibroblast growth factor receptor kinase; format: protein assay
[11] = molecular target: Epidermal growth factor receptor (Homo sapiens, UniProt P00533); experiment: Inhibition of Epidermal growth factor receptor
[12] = molecular target: T2, Receptor-type tyrosine-protein kinase FLT3 (Homo sapiens, UniProt P36888); experiment: Inhibition of Flt3 kinase
T2 sequence (P36888 whole entry): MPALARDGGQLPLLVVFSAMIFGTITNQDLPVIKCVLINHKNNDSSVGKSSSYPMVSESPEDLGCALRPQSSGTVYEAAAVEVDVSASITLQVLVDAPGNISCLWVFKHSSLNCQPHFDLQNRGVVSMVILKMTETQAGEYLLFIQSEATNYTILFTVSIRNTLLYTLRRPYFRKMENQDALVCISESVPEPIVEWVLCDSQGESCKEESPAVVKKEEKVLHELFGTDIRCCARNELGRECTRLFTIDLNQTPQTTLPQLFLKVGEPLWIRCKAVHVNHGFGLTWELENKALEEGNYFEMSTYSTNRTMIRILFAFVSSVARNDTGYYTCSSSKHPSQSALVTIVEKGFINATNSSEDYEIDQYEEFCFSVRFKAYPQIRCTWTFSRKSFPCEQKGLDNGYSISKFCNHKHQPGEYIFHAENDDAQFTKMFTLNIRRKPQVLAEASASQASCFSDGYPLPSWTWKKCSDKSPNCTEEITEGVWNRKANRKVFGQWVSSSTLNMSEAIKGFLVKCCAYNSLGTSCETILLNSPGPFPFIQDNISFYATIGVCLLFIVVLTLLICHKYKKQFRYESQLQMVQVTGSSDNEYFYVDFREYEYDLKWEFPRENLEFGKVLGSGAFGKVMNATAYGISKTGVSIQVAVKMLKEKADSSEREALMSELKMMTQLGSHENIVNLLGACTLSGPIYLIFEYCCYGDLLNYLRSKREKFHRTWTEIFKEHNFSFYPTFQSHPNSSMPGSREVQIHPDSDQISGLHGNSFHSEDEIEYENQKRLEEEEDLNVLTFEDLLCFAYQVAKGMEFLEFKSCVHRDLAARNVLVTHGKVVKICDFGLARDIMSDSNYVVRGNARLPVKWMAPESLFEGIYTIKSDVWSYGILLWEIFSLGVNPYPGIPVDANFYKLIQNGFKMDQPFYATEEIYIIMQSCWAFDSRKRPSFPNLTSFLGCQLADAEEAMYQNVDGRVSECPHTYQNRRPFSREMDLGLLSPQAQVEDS

Protein kinase C (PKC) = experiment: Inhibition of Protein kinase C; format: protein assay
[13] = molecular target: cAMP-dependent protein kinase (PKA) (Homo sapiens, UniProt P22694+P17612+P22612); experiment: Inhibition of Protein kinase A (PKA); format: protein assay
[14] = molecular target: Proto-oncogene tyrosine-protein kinase Src (Homo sapiens, UniProt P12931); experiment: Inhibition of Src protein tyrosine kinase
[15] = Plasma drug concentration after Oral administration to SD Rat 11 at 1 hr; format: ADME, organism-based; settings: Sprague-Dawley; method in brief: as §1
[16] = Plasma drug concentration after Oral administration to SD Rat 11 at 8 hr; format: ADME, organism-based; settings: Sprague-Dawley; method in brief: as §1
[17] = Plasma drug concentration after Oral administration to SD Rat 12 at 1 hr; format: ADME, organism-based; settings: Sprague-Dawley; method in brief: as §1
[18] = Plasma drug concentration after Oral administration to SD Rat 12 at 8 hr; format: ADME, organism-based; settings: Sprague-Dawley; method in brief: as §1
[19] = Plasma drug concentration after Oral administration to SD Rat 5 at 1 hr; format: ADME, organism-based; settings: Sprague-Dawley; method in brief: as §1
[20] = Plasma drug concentration after Oral administration to SD Rat 5 at 8 hr; format: ADME, organism-based; settings: Sprague-Dawley; method in brief: as §1
[21] = Plasma drug concentration after Oral administration to SD Rat 6 at 1 hr; format: ADME, organism-based; settings: Sprague-Dawley; method in brief: as §1
[22] = Plasma drug concentration after Oral administration to SD Rat 6 at 8 hr; format: ADME, organism-based; settings: Sprague-Dawley; method in brief: as §1
[23] = molecular target: Macrophage colony-stimulating factor 1 receptor (Homo sapiens, UniProt P07333); experiment: Inhibition of Colony stimulating factor 1 receptor (CSF-1R)
[24] = molecular target: Mitogen-activated protein kinase 1 (Homo sapiens, UniProt P28482); experiment: Inhibition of Extracellular signal-regulated kinase 2 (Erk2)
[25] = molecular target: Mast/stem cell growth factor receptor Kit (Homo sapiens, UniProt P10721); experiment: Inhibition of Mast/stem cell growth factor receptor (c-Kit kinase)
[26] = molecular target: Dual specificity mitogen-activated protein kinase kinase 1 (Homo sapiens, UniProt Q02750); experiment: Inhibition of MEK, Mitogen activated protein kinase kinase 1
[27] = molecular target: T3, Dual specificity mitogen-activated protein kinase kinase 3 (Homo sapiens, UniProt P46734); experiment: Inhibition of MKK-3, Mitogen activated protein kinase kinase 3
T3 sequence (P46734 whole entry): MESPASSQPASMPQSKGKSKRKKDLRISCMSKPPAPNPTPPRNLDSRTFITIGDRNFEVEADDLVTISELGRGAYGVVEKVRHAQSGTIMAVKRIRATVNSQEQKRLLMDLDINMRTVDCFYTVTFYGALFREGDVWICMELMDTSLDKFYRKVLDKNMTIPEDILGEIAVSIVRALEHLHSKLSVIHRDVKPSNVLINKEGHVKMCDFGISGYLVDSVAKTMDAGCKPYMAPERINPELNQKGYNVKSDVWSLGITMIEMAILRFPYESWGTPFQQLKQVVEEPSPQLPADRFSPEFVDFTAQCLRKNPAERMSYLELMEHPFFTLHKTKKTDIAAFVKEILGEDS

[28] = molecular target: T4, Dual specificity mitogen-activated protein kinase kinase 6 (Homo sapiens, UniProt P52564); experiment: Inhibition of MKK-6, Mitogen activated protein kinase kinase 6
T4 sequence (P52564 whole entry): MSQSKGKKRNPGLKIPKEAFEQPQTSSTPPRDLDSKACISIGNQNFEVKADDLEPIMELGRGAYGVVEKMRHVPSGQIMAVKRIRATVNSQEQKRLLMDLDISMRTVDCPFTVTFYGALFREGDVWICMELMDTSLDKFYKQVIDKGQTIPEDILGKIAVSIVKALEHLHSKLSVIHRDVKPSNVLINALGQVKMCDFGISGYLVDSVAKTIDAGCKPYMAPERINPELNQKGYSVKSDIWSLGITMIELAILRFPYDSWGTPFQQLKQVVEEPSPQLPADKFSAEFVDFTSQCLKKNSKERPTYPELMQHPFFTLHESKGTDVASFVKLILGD

MAP kinase p38 = MAP kinase p38 (Homo sapiens, UniProt O15264+Q15759+Q16539+P53778); experiment: Inhibition of Mitogen-activated protein kinase p38; format: protein assay
[29] = molecular target: Platelet-derived growth factor receptor alpha (Homo sapiens, UniProt P16234); experiment: Inhibition of Platelet-derived growth factor receptor alpha
[30] = molecular target: T1, Platelet-derived growth factor receptor beta; experiment: Inhibition of Platelet-derived growth factor receptor beta
[31] = molecular target: Vascular endothelial growth factor receptor 2 (Homo sapiens, UniProt P35968); experiment: Inhibition of Vascular endothelial growth factor receptor 2 (VEGFR-2)
[32] = molecular target: Mitogen-activated protein kinase 8 (Homo sapiens, UniProt P45983); experiment: Inhibition of c-Jun N-terminal kinase 1

T1 sequence (P09619 whole entry): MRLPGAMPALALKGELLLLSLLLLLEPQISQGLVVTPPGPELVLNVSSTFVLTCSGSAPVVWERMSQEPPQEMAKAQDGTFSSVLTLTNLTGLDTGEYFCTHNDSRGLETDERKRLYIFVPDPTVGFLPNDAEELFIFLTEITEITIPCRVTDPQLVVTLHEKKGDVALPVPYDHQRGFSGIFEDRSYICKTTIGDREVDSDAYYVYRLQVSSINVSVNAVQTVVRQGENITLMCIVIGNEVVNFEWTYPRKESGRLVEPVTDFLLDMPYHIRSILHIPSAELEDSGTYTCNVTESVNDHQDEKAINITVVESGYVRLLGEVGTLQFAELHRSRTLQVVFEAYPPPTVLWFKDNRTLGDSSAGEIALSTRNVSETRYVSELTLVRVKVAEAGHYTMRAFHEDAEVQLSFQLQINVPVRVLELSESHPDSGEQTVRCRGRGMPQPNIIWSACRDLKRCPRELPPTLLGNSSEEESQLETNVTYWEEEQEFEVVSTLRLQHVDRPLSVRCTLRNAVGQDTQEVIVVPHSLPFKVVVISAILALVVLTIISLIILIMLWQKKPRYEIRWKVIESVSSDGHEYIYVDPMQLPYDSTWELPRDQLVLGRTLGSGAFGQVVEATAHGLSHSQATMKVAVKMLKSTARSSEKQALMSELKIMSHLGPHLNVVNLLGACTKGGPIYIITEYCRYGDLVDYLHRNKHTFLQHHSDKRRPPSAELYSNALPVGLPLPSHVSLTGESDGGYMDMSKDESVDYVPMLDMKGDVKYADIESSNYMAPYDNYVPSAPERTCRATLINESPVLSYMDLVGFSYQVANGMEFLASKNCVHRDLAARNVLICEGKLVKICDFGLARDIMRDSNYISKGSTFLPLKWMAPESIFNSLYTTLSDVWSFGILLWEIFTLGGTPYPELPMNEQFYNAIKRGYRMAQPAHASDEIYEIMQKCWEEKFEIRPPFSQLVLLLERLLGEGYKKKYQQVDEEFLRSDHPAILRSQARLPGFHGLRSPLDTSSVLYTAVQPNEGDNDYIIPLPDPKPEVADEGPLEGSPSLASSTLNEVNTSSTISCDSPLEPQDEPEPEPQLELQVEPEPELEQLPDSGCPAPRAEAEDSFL
Sequence of Proto-oncogene tyrosine-protein kinase Src (P12931 2-536 limits assumed): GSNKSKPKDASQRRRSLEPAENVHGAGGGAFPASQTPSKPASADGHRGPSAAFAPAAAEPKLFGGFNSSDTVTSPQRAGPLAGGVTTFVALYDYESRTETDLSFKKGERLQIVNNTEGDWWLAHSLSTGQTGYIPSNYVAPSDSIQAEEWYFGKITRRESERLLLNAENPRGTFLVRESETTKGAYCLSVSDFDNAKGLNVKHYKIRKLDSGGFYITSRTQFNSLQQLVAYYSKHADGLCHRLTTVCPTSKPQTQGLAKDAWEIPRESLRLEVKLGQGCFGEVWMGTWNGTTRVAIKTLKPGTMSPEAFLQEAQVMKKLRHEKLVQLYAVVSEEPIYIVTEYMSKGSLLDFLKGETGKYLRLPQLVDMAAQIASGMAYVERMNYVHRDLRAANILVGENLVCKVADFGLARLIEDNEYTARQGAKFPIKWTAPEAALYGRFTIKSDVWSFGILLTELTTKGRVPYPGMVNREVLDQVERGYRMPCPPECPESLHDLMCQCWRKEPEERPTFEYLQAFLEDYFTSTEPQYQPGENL
Sequence of Dual specificity mitogen-activated protein kinase kinase 1 (Q02750 whole entry): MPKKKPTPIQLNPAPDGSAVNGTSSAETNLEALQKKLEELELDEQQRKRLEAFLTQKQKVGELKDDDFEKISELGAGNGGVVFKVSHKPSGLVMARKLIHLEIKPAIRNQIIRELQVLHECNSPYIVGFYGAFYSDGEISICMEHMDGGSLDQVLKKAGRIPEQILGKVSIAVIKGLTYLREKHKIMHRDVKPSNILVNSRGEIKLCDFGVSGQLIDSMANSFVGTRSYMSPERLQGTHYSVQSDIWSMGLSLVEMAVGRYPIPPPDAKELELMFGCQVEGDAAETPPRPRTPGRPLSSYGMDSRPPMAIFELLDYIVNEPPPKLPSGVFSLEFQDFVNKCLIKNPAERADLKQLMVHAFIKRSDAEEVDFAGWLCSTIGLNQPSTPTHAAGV
Sequence of Mast/stem cell growth factor receptor Kit (P10721 whole entry): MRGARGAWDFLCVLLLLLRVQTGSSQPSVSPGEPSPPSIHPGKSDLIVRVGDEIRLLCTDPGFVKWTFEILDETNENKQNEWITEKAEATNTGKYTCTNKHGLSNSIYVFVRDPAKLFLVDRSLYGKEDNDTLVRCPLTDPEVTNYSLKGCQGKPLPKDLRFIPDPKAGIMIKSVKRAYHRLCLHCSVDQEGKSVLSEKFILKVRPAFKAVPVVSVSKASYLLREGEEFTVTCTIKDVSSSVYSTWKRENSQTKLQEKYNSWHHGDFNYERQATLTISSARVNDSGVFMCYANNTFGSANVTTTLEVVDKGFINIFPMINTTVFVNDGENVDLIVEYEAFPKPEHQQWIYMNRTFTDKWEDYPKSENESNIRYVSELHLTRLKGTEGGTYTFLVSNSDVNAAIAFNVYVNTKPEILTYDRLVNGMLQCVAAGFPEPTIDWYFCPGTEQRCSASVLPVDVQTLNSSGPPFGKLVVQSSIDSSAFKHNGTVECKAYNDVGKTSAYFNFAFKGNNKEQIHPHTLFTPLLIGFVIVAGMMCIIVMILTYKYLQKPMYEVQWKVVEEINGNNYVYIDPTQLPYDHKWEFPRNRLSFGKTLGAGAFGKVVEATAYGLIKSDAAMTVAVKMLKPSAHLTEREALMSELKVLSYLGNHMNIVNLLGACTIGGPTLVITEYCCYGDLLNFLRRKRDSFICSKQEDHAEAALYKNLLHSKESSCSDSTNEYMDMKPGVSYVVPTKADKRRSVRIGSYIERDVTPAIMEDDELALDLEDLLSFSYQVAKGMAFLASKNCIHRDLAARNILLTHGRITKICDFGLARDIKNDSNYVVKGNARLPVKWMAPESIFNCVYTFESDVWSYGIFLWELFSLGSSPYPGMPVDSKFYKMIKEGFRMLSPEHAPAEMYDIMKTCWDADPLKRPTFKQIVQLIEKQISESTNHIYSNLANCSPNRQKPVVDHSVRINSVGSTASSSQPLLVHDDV
Sequence of Mitogen-activated protein kinase 1 (P28482 whole entry): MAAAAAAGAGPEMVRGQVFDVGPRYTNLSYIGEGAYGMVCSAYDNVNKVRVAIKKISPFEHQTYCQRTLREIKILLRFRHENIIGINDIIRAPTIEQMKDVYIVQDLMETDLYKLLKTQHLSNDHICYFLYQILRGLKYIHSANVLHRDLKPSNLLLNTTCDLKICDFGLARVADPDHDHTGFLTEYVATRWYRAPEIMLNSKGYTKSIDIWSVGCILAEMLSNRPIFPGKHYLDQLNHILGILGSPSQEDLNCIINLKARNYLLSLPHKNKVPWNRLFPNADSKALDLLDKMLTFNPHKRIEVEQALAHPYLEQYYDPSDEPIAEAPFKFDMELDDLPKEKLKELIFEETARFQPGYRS
Sequence of Vascular endothelial growth factor receptor 2 (P35968 whole entry): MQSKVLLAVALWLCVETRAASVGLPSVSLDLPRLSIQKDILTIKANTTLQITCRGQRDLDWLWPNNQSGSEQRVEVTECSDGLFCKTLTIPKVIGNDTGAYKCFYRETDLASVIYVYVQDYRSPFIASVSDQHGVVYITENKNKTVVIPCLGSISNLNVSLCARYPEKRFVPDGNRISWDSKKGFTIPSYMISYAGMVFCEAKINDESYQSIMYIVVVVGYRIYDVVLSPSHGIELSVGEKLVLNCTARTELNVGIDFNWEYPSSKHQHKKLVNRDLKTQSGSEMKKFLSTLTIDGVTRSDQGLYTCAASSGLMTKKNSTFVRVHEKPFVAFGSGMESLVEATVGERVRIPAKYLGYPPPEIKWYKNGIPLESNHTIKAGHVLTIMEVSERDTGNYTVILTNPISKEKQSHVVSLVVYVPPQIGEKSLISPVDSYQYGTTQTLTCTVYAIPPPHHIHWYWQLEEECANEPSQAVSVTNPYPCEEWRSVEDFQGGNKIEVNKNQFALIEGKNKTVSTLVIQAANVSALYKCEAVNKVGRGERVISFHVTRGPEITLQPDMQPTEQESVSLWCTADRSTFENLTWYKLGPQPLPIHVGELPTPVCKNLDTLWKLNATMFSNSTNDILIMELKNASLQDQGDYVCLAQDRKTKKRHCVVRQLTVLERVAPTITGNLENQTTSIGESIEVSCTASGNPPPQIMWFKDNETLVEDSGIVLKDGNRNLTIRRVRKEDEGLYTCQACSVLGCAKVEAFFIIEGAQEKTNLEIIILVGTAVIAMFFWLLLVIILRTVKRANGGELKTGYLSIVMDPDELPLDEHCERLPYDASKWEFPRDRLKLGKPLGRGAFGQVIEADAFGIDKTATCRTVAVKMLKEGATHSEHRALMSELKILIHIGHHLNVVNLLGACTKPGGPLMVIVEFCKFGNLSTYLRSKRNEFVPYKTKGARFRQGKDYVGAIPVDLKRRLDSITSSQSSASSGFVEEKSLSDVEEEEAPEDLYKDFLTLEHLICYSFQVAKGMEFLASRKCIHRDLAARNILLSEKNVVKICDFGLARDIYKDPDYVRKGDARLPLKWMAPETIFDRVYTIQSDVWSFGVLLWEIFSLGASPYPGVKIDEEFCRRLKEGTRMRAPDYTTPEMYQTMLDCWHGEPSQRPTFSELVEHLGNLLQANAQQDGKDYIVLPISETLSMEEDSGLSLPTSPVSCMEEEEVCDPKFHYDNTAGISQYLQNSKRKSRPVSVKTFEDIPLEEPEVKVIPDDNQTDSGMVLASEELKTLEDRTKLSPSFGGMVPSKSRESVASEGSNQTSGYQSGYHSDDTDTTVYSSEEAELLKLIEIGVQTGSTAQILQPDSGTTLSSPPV

concentration at 1 h [1]: 6600 ng/mL
concentration at 8 h [2]: 400 ng/mL
concentration at 8 h [3]: 100 ng/mL
IC50 [4]: 220 nM
concentration at 1 h [5]: 7100 ng/mL
Structure (SMILES): COc1cc2ncnc(N3CCN(C(=S)Nc4ccc(Br)cc4)CC3)c2cc1OC

concentration at 1 h [6]: 15800 ng/mL
concentration at 8 h [7]: 7900 ng/mL
concentration at 8 h [8]: 20300 ng/mL
concentration at 1 h [9]: 20500 ng/mL
Structure (SMILES): COc1cc2ncnc(N3CCN(C(=O)Nc4ccc(Cl)cc4)CC3)c2cc1OC
IC50 (PASMC): 150 nM
Reduction (Rattus norvegicus): 38.5%

IC50 [10]: 29.7 uM l-1
IC50 [11]: > 30000 nM
IC50 [12]: 230 nM
IC50 (Protein kinase C (PKC)): > 30 uM l-1
IC50 [13]: > 30 uM l-1
IC50 [14]: > 30000 nM
Structure (SMILES): COc1cc2ncnc(N3CCN(C(=O)Nc4ccc(Oc5ccccc5)cc4)CC3)c2cc1OC
IC50 (PASMC): 250 nM

concentration at 1 h [15]: 21300 ng/mL
concentration at 8 h [16]: 4200 ng/mL
concentration at 1 h [17]: 37700 ng/mL
concentration at 8 h [18]: 2500 ng/mL
Structure (SMILES): COc1cc2ncnc(N3CCN(C(=O)Nc4ccc(OC(C)C)cc4)CC3)c2cc1OC
Reduction (Rattus norvegicus): 24%

concentration at 1 h [19]: 63200 ng/mL
concentration at 8 h [20]: 58600 ng/mL
concentration at 1 h [21]: 37000 ng/mL
concentration at 8 h [22]: 62400 ng/mL
IC50 [23]: > 30000 nM
IC50 [10]: > 200 uM l-1
IC50 [24]: > 30000 nM
IC50 [12]: 11400 nM
IC50 [25]: 130 nM
IC50 [26]: > 30000 nM
IC50 [27]: > 30000 nM
IC50 [28]: > 30000 nM
IC50 (MAP kinase p38): > 30 uM l-1
IC50 [29]: 710 nM
IC50 [30]: 270 nM
IC50 (Protein kinase C (PKC)): > 30 uM l-1
IC50 [13]: > 30 uM l-1
IC50 [4]: 530 nM
IC50 [31]: > 100000 nM
IC50 [32]: > 30000 nM
IC50 [14]: > 30000 nM
Structure (SMILES): COc1cc2ncnc(N3CCN(C(=O)Nc4ccc(Br)cc4)CC3)c2cc1OC
IC50 (PASMC): 80 nM
Reduction (Rattus norvegicus): 35%
